From ChEMBL document CHEMBL3352188, “Synthesis, antimicrobial and molecular docking studies of enantiomerically pure N-alkylated β-amino alcohols from phenylpropanolamines” (2014)

Tests used:
Pseudomonas aeruginosa [1] = assay: Antimicrobial activity against Pseudomonas aeruginosa MTCC 741 at 1 mg/disc after 24 hrs by disc diffusion assay; type: functional
How it was run: (§1)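 Disc diffusion on Mueller Hinton agar. Inoculum was grown in MHB for 24 h at 37 °C, swabbed onto the plates and dried for 10 min. Discs with 1 mg compound were left 30 min at room temperature for diffusion, then incubated at 37 °C for 24 h. Inhibition zone was read in mm; run twice. Solvent was the negative control, streptomycin the positive control.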

Candida albicans [2] = assay: Antimicrobial activity against Candida albicans MTCC 227 at 1 mg/disc after 24 hrs by disc diffusion assay; type: functional
Malassezia pachydermatis [3] = assay: Antimicrobial activity against Malassezia pachydermatis at 1 mg/disc after 24 hrs by disc diffusion assay; type: functional
Bacillus subtilis [4] = assay: Antimicrobial activity against Bacillus subtilis MTCC 441 after 24 hrs by two fold dilution method; type: functional; conditions: MTCC 441, 24 h
How it was run: (§2)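 Broth two-fold serial dilution in 96-well plates from 1000 to 7.81 µg/mL, compound in DMSO (2%). Inoculum was grown in MHB for 24 h at 37 °C; plates were incubated 24 h at 37 °C. 5 µL of broth was spotted onto MHA; MIC was the lowest concentration with no visible growth on agar. Streptomycin was the positive control.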

Micrococcus luteus [5] = assay: Antimicrobial activity against Micrococcus luteus MTCC 106 after 24 hrs by two fold dilution method; type: functional; conditions: MTCC 106, 24 h; how it was run: as §2
Klebsiella aerogenes [6] = assay: Antimicrobial activity against Enterobacter aerogenes MTCC 111 after 24 hrs by two fold dilution method; type: functional; conditions: MTCC 111, 24 h; how it was run: as §2
Staphylococcus aureus [7] = assay: Antimicrobial activity against Staphylococcus aureus MTCC 96 after 24 hrs by two fold dilution method; type: functional; conditions: MTCC 96, 24 h; how it was run: as §2
Salmonella typhimurium [8] = assay: Antimicrobial activity against Salmonella typhimurium MTCC 1251 after 24 hrs by two fold dilution method; type: functional, Salmonella enterica subsp. enterica serovar Typhimurium; conditions: Salmonella enterica, MTCC 1251, 24 h; how it was run: as §2
Klebsiella pneumoniae [9] = assay: Antimicrobial activity against Klebsiella pneumoniae MTCC 109 after 24 hrs by two fold dilution method; type: functional; conditions: MTCC 109, 24 h; how it was run: as §2
Proteus vulgaris [10] = assay: Antimicrobial activity against Proteus vulgaris MTCC 1771 after 24 hrs by two fold dilution method; type: functional; conditions: MTCC 1771, 24 h; how it was run: as §2
Staphylococcus aureus [11] = assay: Antimicrobial activity against methicillin-resistant Staphylococcus aureus MTCC 96 after 24 hrs by two fold dilution method; type: functional; conditions: MTCC 96, 24 h; how it was run: as §2
[12] = tested on: Salmonella enterica subsp. enterica serovar Paratyphi B; assay: Antimicrobial activity against Salmonella paratyphi B after 24 hrs by two fold dilution method; type: functional; how it was run: as §2
Shigella flexneri [13] = assay: Antimicrobial activity against Shigella flexneri MTCC 1457 after 24 hrs by two fold dilution method; type: functional; conditions: MTCC 1457, 24 h; how it was run: as §2
Pseudomonas aeruginosa [14] = assay: Antimicrobial activity against Pseudomonas aeruginosa MTCC 741 after 24 hrs by two fold dilution method; type: functional; conditions: MTCC 741, 24 h; how it was run: as §2
Candida albicans [15] = assay: Antimicrobial activity against Candida albicans MTCC 227 after 48 to 72 hrs by two fold dilution method; type: functional
How it was run: (§3)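 Yeast was grown in Sabouraud dextrose broth at 28 °C for 48 h and tested per CLSI reference methods. Two-fold serial dilutions from 1000 to 7.81 µg/mL, compound in DMSO (2%), in 96-well plates, incubated 48–72 h at 28 °C. MIC was the lowest concentration with no visible fungal growth. Ketoconazole was the positive control.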

Malassezia pachydermatis [16] = assay: Antimicrobial activity against Malassezia pachydermatis after 48 to 72 hrs by two fold dilution method; type: functional; how it was run: as §3
Bacillus subtilis [17] = assay: Bactericidal activity against Bacillus subtilis MTCC 441 after 24 hrs by two fold dilution method; type: functional; conditions: MTCC 441, 24 h
How it was run: (§4)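 Tubes held 5 mL MHB with two-fold dilutions from 1000 to 7.81 µg/mL and were inoculated with 5 × 10^5 to 1 × 10^6 cells in 0.1 mL MHB, incubated without shaking. Turbidity was checked at 20 h, tubes vortexed and re-incubated 4 h.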

Micrococcus luteus [18] = assay: Bactericidal activity against Micrococcus luteus MTCC 106 after 24 hrs by two fold dilution method; type: functional; conditions: MTCC 106, 24 h; how it was run: as §4
Klebsiella aerogenes [19] = assay: Bactericidal activity against Enterobacter aerogenes MTCC 111 after 24 hrs by two fold dilution method; type: functional; conditions: MTCC 111, 24 h; how it was run: as §4
Staphylococcus aureus [20] = assay: Bactericidal activity against Staphylococcus aureus MTCC 96 after 24 hrs by two fold dilution method; type: functional; conditions: MTCC 96, 24 h; how it was run: as §4
Salmonella typhimurium [21] = assay: Bactericidal activity against Salmonella typhimurium MTCC 1251 after 24 hrs by two fold dilution method; type: functional, Salmonella enterica subsp. enterica serovar Typhimurium; conditions: Salmonella enterica, MTCC 1251, 24 h; how it was run: as §4
Klebsiella pneumoniae [22] = assay: Bactericidal activity against Klebsiella pneumoniae MTCC 109 after 24 hrs by two fold dilution method; type: functional; conditions: MTCC 109, 24 h; how it was run: as §4
Proteus vulgaris [23] = assay: Bactericidal activity against Proteus vulgaris MTCC 1771 after 24 hrs by two fold dilution method; type: functional; conditions: MTCC 1771, 24 h; how it was run: as §4
Staphylococcus aureus [24] = assay: Bactericidal activity against methicillin-resistant Staphylococcus aureus MTCC 96 after 24 hrs by two fold dilution method; type: functional; conditions: MTCC 96, 24 h; how it was run: as §4
[25] = tested on: Salmonella enterica subsp. enterica serovar Paratyphi B; assay: Bactericidal activity against Salmonella paratyphi B after 24 hrs by two fold dilution method; type: functional; how it was run: as §4
Shigella flexneri [26] = assay: Bactericidal activity against Shigella flexneri MTCC 1457 after 24 hrs by two fold dilution method; type: functional; conditions: MTCC 1457, 24 h; how it was run: as §4
Pseudomonas aeruginosa [27] = assay: Bactericidal activity against Pseudomonas aeruginosa MTCC 741 after 24 hrs by two fold dilution method; type: functional; conditions: MTCC 741, 24 h; how it was run: as §4
Candida albicans [28] = assay: Fungicidal activity against Candida albicans MTCC 227 after 48 to 72 hrs by two fold dilution method; type: functional
Malassezia pachydermatis [29] = assay: Fungicidal activity against Malassezia pachydermatis after 48 to 72 hrs by two fold dilution method; type: functional
Bacillus subtilis [30] = assay: Antimicrobial activity against Bacillus subtilis MTCC 441 at 1 mg/disc after 24 hrs by disc diffusion assay; type: functional; how it was run: as §1
Micrococcus luteus [31] = assay: Antimicrobial activity against Micrococcus luteus MTCC 106 at 1 mg/disc after 24 hrs by disc diffusion assay; type: functional; how it was run: as §1
Klebsiella aerogenes [32] = assay: Antimicrobial activity against Enterobacter aerogenes MTCC 111 at 1 mg/disc after 24 hrs by disc diffusion assay; type: functional; how it was run: as §1
Staphylococcus aureus [33] = assay: Antimicrobial activity against Staphylococcus aureus MTCC 96 at 1 mg/disc after 24 hrs by disc diffusion assay; type: functional; how it was run: as §1
Salmonella typhimurium [34] = assay: Antimicrobial activity against Salmonella typhimurium MTCC 1251 at 1 mg/disc after 24 hrs by disc diffusion assay; type: functional, Salmonella enterica subsp. enterica serovar Typhimurium; how it was run: as §1
Klebsiella pneumoniae [35] = assay: Antimicrobial activity against Klebsiella pneumoniae MTCC 109 at 1 mg/disc after 24 hrs by disc diffusion assay; type: functional; how it was run: as §1
Proteus vulgaris [36] = assay: Antimicrobial activity against Proteus vulgaris MTCC 1771 at 1 mg/disc after 24 hrs by disc diffusion assay; type: functional; how it was run: as §1
Staphylococcus aureus [37] = assay: Antimicrobial activity against […] Staphylococcus aureus MTCC 96 at 1 mg/disc after 24 hrs by disc diffusion assay; type: functional; how it was run: as §1
[38] = tested on: Salmonella enterica subsp. enterica serovar Paratyphi B; assay: Antimicrobial activity against Salmonella paratyphi B at 1 mg/disc after 24 hrs by disc diffusion assay; type: functional; how it was run: as §1
Shigella flexneri [39] = assay: Antimicrobial activity against Shigella flexneri MTCC 1457 at 1 mg/disc after 24 hrs by disc diffusion assay; type: functional; how it was run: as §1

`C[C@H](N[C@H](C)c1ccccc1)[C@H](O)c1ccccc1.Cl` was tested, and the “inhibition zone (IZ)” value (Pseudomonas aeruginosa [1]) was 16 mm, the “inhibition zone (IZ)” value (Candida albicans [2]) was 14 mm and the “inhibition zone (IZ)” value (Malassezia pachydermatis [3]) was 15 mm. It also gave an MIC (Bacillus subtilis [4]) of 125 µg/mL, an MIC (Micrococcus luteus [5]) of 125 µg/mL and an MIC (Klebsiella aerogenes [6]) of 125 µg/mL. For the same compound, the MIC (Staphylococcus aureus [7]) was 62.5 µg/mL, the MIC (Salmonella typhimurium [8]) was 250 µg/mL and the MIC (Klebsiella pneumoniae [9]) was 250 µg/mL. For the same compound, the MIC (Proteus vulgaris [10]) was 250 µg/mL, the MIC (Staphylococcus aureus [11]) was 250 µg/mL and the MIC [12] was 125 µg/mL. The MIC (Shigella flexneri [13]) was 250 µg/mL, the MIC (Pseudomonas aeruginosa [14]) was 62.5 µg/mL and the MIC (Candida albicans [15]) was 125 µg/mL. For the same compound, the MIC (Malassezia pachydermatis [16]) was 125 µg/mL, the MBC (Bacillus subtilis [17]) was 125 µg/mL and the MBC (Micrococcus luteus [18]) was 250 µg/mL. It also gave an MBC (Klebsiella aerogenes [19]) of 250 µg/mL, an MBC (Staphylococcus aureus [20]) of 62.5 µg/mL and an MBC (Salmonella typhimurium [21]) of 500 µg/mL. For the same compound, the MBC (Klebsiella pneumoniae [22]) was 500 µg/mL, the MBC (Proteus vulgaris [23]) was 500 µg/mL and the MBC (Staphylococcus aureus [24]) was 500 µg/mL. For the same compound, the MBC [25] was 250 µg/mL, the MBC (Shigella flexneri [26]) was 500 µg/mL and the MBC (Pseudomonas aeruginosa [27]) was 125 µg/mL. The MFC (Candida albicans [28]) was 125 µg/mL, the MFC (Malassezia pachydermatis [29]) was 125 µg/mL and the “inhibition zone (IZ)” value (Bacillus subtilis [30]) was 14 mm. For the same compound, the “inhibition zone (IZ)” value (Micrococcus luteus [31]) was 14 mm, the “inhibition zone (IZ)” value (Klebsiella aerogenes [32]) was 13 mm and the “inhibition zone (IZ)” value (Staphylococcus aureus [33]) was 16 mm. For the same compound, the “inhibition zone (IZ)” value (Salmonella typhimurium [34]) was 11 mm, the “inhibition zone (IZ)” value (Klebsiella pneumoniae [35]) was 13 mm and the “inhibition zone (IZ)” value (Proteus vulgaris [36]) was 12 mm. For the same compound, the “inhibition zone (IZ)” value (Staphylococcus aureus [37]) was 11 mm, the “inhibition zone (IZ)” value [38] was 14 mm and the “inhibition zone (IZ)” value (Shigella flexneri [39]) was 16 mm.
`CC[C@@H](N[C@@H](C)[C@H](O)c1ccccc1)c1ccccc1.Cl` was tested, and the “inhibition zone (IZ)” value (Pseudomonas aeruginosa [1]) was 18 mm, the “inhibition zone (IZ)” value (Candida albicans [2]) was 22 mm and the “inhibition zone (IZ)” value (Malassezia pachydermatis [3]) was 24 mm. It also gave an MIC (Bacillus subtilis [4]) of 31.2 µg/mL, an MIC (Micrococcus luteus [5]) of 31.2 µg/mL and an MIC (Klebsiella aerogenes [6]) of 31.2 µg/mL. It also gave an MIC (Staphylococcus aureus [7]) of 31.2 µg/mL, an MIC (Salmonella typhimurium [8]) of 31.2 µg/mL and an MIC (Klebsiella pneumoniae [9]) of 15.6 µg/mL. For the same compound, the MIC (Proteus vulgaris [10]) was 31.2 µg/mL, the MIC (Staphylococcus aureus [11]) was 31.2 µg/mL and the MIC [12] was 62.5 µg/mL. It also gave an MIC (Shigella flexneri [13]) of 15.6 µg/mL, an MIC (Pseudomonas aeruginosa [14]) of 62.5 µg/mL and an MIC (Candida albicans [15]) of 31.2 µg/mL. The MIC (Malassezia pachydermatis [16]) was 31.2 µg/mL, the MBC (Bacillus subtilis [17]) was 31.2 µg/mL and the MBC (Micrococcus luteus [18]) was 62.5 µg/mL. For the same compound, the MBC (Klebsiella aerogenes [19]) was 62.5 µg/mL, the MBC (Staphylococcus aureus [20]) was 31.2 µg/mL and the MBC (Salmonella typhimurium [21]) was 31.2 µg/mL. The MBC (Klebsiella pneumoniae [22]) was 15.6 µg/mL, the MBC (Proteus vulgaris [23]) was 31.2 µg/mL and the MBC (Staphylococcus aureus [24]) was 31.2 µg/mL. For the same compound, the MBC [25] was 125 µg/mL, the MBC (Shigella flexneri [26]) was 31.2 µg/mL and the MBC (Pseudomonas aeruginosa [27]) was 62.5 µg/mL. For the same compound, the MFC (Candida albicans [28]) was 31.2 µg/mL, the MFC (Malassezia pachydermatis [29]) was 31.2 µg/mL and the “inhibition zone (IZ)” value (Bacillus subtilis [30]) was 20 mm. The “inhibition zone (IZ)” value (Micrococcus luteus [31]) was 21 mm, the “inhibition zone (IZ)” value (Klebsiella aerogenes [32]) was 21 mm and the “inhibition zone (IZ)” value (Staphylococcus aureus [33]) was 22 mm. For the same compound, the “inhibition zone (IZ)” value (Salmonella typhimurium [34]) was 20 mm, the “inhibition zone (IZ)” value (Klebsiella pneumoniae [35]) was 23 mm and the “inhibition zone (IZ)” value (Proteus vulgaris [36]) was 21 mm. The “inhibition zone (IZ)” value (Staphylococcus aureus [37]) was 20 mm, the “inhibition zone (IZ)” value [38] was 19 mm and the “inhibition zone (IZ)” value (Shigella flexneri [39]) was 21 mm.
